Experimental data taken from ChEMBL document CHEMBL1123853, “A novel class of cardiotonics. Synthesis and pharmacological properties of [4-(substituted-amino)phenyl]pyridazinones and related derivatives” (1987).

Assays:
[1] = organism: Canis familiaris; test: Positive inotropic in the isolated papillary muscle of the dog.; assay type: functional, Canis lupus familiaris
Summary of the method: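 Right ventricular anterior papillary muscle with septum, from mongrel dogs (7–12 kg, pentobarbital 30 mg/kg iv). It was perfused at about 100 mmHg via the septal artery with blood from a heparinized donor dog and paced at 120/min (1 ms pulses, about 1.5× threshold). Isometric tension was recorded. Saline solutions were injected intra-arterially, with amrinone as reference. ED15 (15% rise in developed tension) was taken from log dose-response curves. Results are mean ± SEM (n = 7) or mean ± range (n = 2).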

[2] = system: Canis familiaris; test: Inotropic activity determined by evaluating the % change in contractile force (CF) of right ventricle at a dose of 100 ug/kg administered intravenously […]; assay type: functional, Canis lupus familiaris, Heart right ventricle
Summary of the method: (§1)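 Mongrel dogs of either sex, 7–15 kg, anesthetized with sodium pentobarbital (30 mg/kg iv), open-chest, intubated and ventilated on room air. Compounds given intravenously. A femoral artery catheter with pressure transducer recorded SBP and DBP. dP/dtmax, right ventricular contractile force, cardiac output and heart rate were also recorded, as % change at each iv dose.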

[3] = organism: Canis familiaris; test: Positive inotropic activity determined in the […](that produced 30% increase in dose- response curves [dP/dt(max)]); assay type: functional; conditions: Canis lupus familiaris
Summary of the method: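 In the anesthetized open-chest dog (mongrel, 7–15 kg, pentobarbital 30 mg/kg iv, ventilated on room air), compounds were given intravenously and LV dP/dtmax was recorded. The dose giving a 30% rise in dP/dtmax was read from the dose-response curves. Results are mean ± SEM (n = 3) or mean ± range (n = 2).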

[4] = system: Canis familiaris; test: Inotropic activity determined by evaluating the % change in Diastolic Blood Pressure (DBP) at a dose of 100 ug/kg administered intravenously […]; assay type: functional, Canis lupus familiaris; summary of the method: as §1
[5] = system: Canis familiaris; test: Inotropic activity determined by evaluating the % change in Systolic Blood Pressure (SBP) at a dose of 100 ug/kg administered intravenously […]; assay type: functional, Canis lupus familiaris, Muscle tissue; summary of the method: as §1
[6] = system: Canis familiaris; test: Inotropic activity determined by evaluating the maximum rate of rise in left ventricular pressure at a dose of 30 ug/kg administered intravenously […]; assay type: functional, Canis lupus familiaris, Muscle tissue; summary of the method: as §1
[7] = system: Canis familiaris; test: Inotropic activity determined by evaluating the maximum rate of rise in left ventricular pressure at a dose of 100 ug/kg administered intravenously […]; assay type: functional, Canis lupus familiaris, Muscle tissue; summary of the method: as §1
[8] = system: Canis familiaris; test: Inotropic activity determined by evaluating the % change in Cardiac out put (CO)at a dose of 30 ug/kg administered intravenously […]; assay type: functional, Canis lupus familiaris; summary of the method: as §1
[9] = system: Canis familiaris; test: Inotropic activity determined by evaluating the % change in Cardiac out put (CO)at a dose of 100 ug/kg administered intravenously […]; assay type: functional, Canis lupus familiaris; summary of the method: as §1
[10] = system: Canis familiaris; test: Inotropic activity determined by evaluating the % change in Heart Rate (HR) at a dose of 100 ug/kg administered intravenously […]; assay type: functional, Canis lupus familiaris; summary of the method: as §1
[11] = system: Canis familiaris; test: Inotropic activity determined by evaluating the % change in contractile force (CF) of right ventricle at a dose of 30 ug/kg administered intravenously […]; assay type: functional, Canis lupus familiaris, Heart right ventricle; summary of the method: as §1
[12] = system: Canis familiaris; test: Inotropic activity determined by evaluating the % change in Diastolic Blood Pressure (DBP) at a dose of 30 ug/kg administered intravenously […]; assay type: functional, Canis lupus familiaris; summary of the method: as §1
[13] = system: Canis familiaris; test: Inotropic activity determined by evaluating the % change in Systolic Blood Pressure (SBP) at a dose of 30 ug/kg administered intravenously […]; assay type: functional, Canis lupus familiaris, Muscle tissue; summary of the method: as §1
[14] = system: Canis familiaris; test: Inotropic activity determined by evaluating the % change in Heart Rate (HR) at a dose of 30 ug/kg administered intravenously […]; assay type: functional, Canis lupus familiaris; summary of the method: as §1
[15] = system: Canis familiaris; test: Inotropic activity determined by evaluating the % change in Cardiac out put (CO)at a dose of 300 ug/kg administered intravenously […]; assay type: functional, Canis lupus familiaris; summary of the method: as §1
[16] = system: Canis familiaris; test: Inotropic activity determined by evaluating the % change in Diastolic Blood Pressure (DBP) at a dose of 300 ug/kg administered intravenously […]; assay type: functional, Canis lupus familiaris; summary of the method: as §1
[17] = system: Canis familiaris; test: Inotropic activity determined by evaluating the % change in Systolic Blood Pressure (SBP) at a dose of 300 ug/kg administered intravenously […]; assay type: functional, Canis lupus familiaris, Muscle tissue; summary of the method: as §1
[18] = system: Canis familiaris; test: Inotropic activity determined by evaluating the maximum rate of rise in left ventricular pressure at a dose of 300 ug/kg administered intravenously […]; assay type: functional, Canis lupus familiaris, Muscle tissue; summary of the method: as §1
[19] = system: Canis familiaris; test: Inotropic activity determined by evaluating the % change in Heart Rate (HR) at a dose of 300 ug/kg administered intravenously […]; assay type: functional, Canis lupus familiaris, Muscle tissue; summary of the method: as §1
[20] = system: Canis familiaris; test: Inotropic activity determined by evaluating the % change in contractile force (CF) of right ventricle at a dose of 300 ug/kg administered intravenously […]; assay type: functional, Canis lupus familiaris, Heart right ventricle; summary of the method: as §1
[21] = system: Canis familiaris; test: Inotropic activity determined by evaluating the % change in Heart Rate (HR) at a dose of 10 ug/kg administered intravenously […]; assay type: functional, Canis lupus familiaris; summary of the method: as §1
[22] = system: Canis familiaris; test: Inotropic activity determined by evaluating the % change in Systolic Blood Pressure (SBP) at a dose of 10 ug/kg administered intravenously […]; assay type: functional, Canis lupus familiaris; summary of the method: as §1
[23] = system: Canis familiaris; test: Inotropic activity determined by evaluating the % change in Diastolic Blood Pressure (DBP) at a dose of 10 ug/kg administered intravenously […]; assay type: functional, Canis lupus familiaris; summary of the method: as §1
[24] = system: Canis familiaris; test: Inotropic activity determined by evaluating the maximum rate of rise in left ventricular pressure at a dose of 10 ug/kg administered intravenously […]; assay type: functional, Canis lupus familiaris, Muscle tissue; summary of the method: as §1
[25] = system: Canis familiaris; test: Inotropic activity determined by evaluating the % change in contractile force (CF) of right ventricle at a dose of 10 ug/kg administered intravenously […]; assay type: functional, Canis lupus familiaris, Heart right ventricle; summary of the method: as §1
[26] = system: Canis familiaris; test: Inotropic activity determined by evaluating the % change in Cardiac out put (CO)at a dose of 10 ug/kg administered intravenously […]; assay type: functional, Canis lupus familiaris; summary of the method: as §1

Structure (SMILES)	ED15 [1]	Change of CF [2]	ED30 [3]	Change of DBP [4]	Change of SBP [5]	dP/dt [6]	dP/dt [7]	Change of CO [8]	Change of CO [9]	Change of HR [10]	Change of CF [11]	Change of DBP [12]	Change of SBP [13]	Change of HR [14]	other results
O=C1CCC(c2ccc(NCc3ccnc4ccccc34)cc2)=NN1	>300 µg														
CC1CC(=O)NN=C1c1ccc(N(C)c2ccncc2)cc1.Cl (centres undefined)	18.5 µg	41.2%	> 0.1 mg/kg	-13.9%	-5.5%	11%	27.5%	8.9%	13.3%	22.8%	13%	-3.2%	-0.6%	2.6%	
Cl.O=C1CCC(c2ccc(Nc3ccccn3)cc2)=NN1	17.5 µg	40.5%	0.106 mg/kg	-25.5%	-27.2%	16.1%	37.8%	13.9%	22.1%	16.7%	22%	-15.6%	-13.7%	6.7%	
CC(Nc1ccc(C2=NNC(=O)CC2)cc1)c1ccncc1 (centres undefined)	33 µg														
CCC1CC(=O)NN=C1c1ccc(Nc2ccncc2)cc1.Cl (centres undefined)	23 µg	23.7%	0.256 mg/kg	-15.1%	-8.8%		20.4%		15.2%	12%					Change of CO [15]: 19.2%; Change of DBP [16]: -18.3%; Change of SBP [17]: -11.1%; dP/dt [18]: 34.8%; Change of HR [19]: 22.5%; Change of CF [20]: 35.7%
CN(C)c1ccc(CNc2ccc(C3=NNC(=O)CC3)cc2)cc1	>300 µg														
CN(c1ccncc1)c1ccc(C2=NNC(=O)CC2)cc1.Cl	38 µg	11%	> 0.3 mg/kg	-4%	-2.1%		13.6%		5.9%	1.4%					Change of CO [15]: 8.7%; Change of DBP [16]: -10.3%; Change of SBP [17]: -5.8%; dP/dt [18]: 17.8%; Change of HR [19]: 2.7%; Change of CF [20]: 20%
Cl.O=C1CCC(c2ccc(Nc3ncccn3)cc2)=NN1	165 µg														
O=C1CCC(c2ccc(-n3ccnc3)cc2)=NN1 [IMAZODAN]		83.8%	0.046 mg/kg	-28.3%	-16.9%	22.3%	49.3%	26.3%	35.5%	16.1%	42.2%	-16.5%	-9.6%	8.1%	Change of HR [21]: 3.6%; Change of SBP [22]: -4.8%; Change of DBP [23]: -8.1%; dP/dt [24]: 10.3%; Change of CF [25]: 13.8%; Change of CO [26]: 11.2%
CC1CC(=O)NN=C1c1ccc(Nc2ccccn2)cc1.Cl (centres undefined)	3.2 µg		0.022 mg/kg			46.4%		15.8%			44.4%	-31%	-17.6%	8.9%	Change of HR [21]: 5.3%; Change of SBP [22]: -14.1%; Change of DBP [23]: -22.4%; dP/dt [24]: 19.3%; Change of CF [25]: 19.5%; Change of CO [26]: 12.7%
CC1CC(c2ccc(Nc3ccncc3)cc2)=NNC1=O.Cl (centres undefined)	4.7 µg	52.9%	0.072 mg/kg	-26.1%	-14.6%	24.2%	43.8%	10.3%	23.3%	17.3%	22.5%	-9.8%	-5.9%	4.6%	
Cl.O=C1CCC(c2ccc(Nc3ccnc4ccccc34)cc2)=NN1	>300 µg														
CN(c1ccc(C2=NNC(=O)CC2)cc1)c1ccccn1.Cl	5.6 µg	37.7%	> 0.1 mg/kg	-17.8%	-10.5%	14.3%	32.5%	13.2%	18.7%	9.5%	16.5%	-9.6%	-6.3%	4.5%	
O=C1CCC(c2ccc(NCc3ccncc3)cc2)=NN1	>300 µg														
O=C1CCC(c2ccc(NCc3cccnc3)cc2)=NN1	86 µg														
